Test results: ChEMBL document CHEMBL1134208, “Controlled drug release: new water-soluble prodrugs of an HIV protease inhibitor” (Bioorg Med Chem Lett, 2001)
Values after ≈ are worked out from the molar mass of the structure shown.

Tests used:
Format in all cases: ADME
[1] = Time required for 50% release of KNI-727 at 37 degree celsius
Method in brief: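 Prodrug added from a 0.5 mM DMSO stock to PBS (pH 7.4) and incubated at 37 °C. Aliquots taken at successive time points were injected directly onto HPLC with detection at 230 nm. Loss of prodrug and appearance of released parent were followed over time to give the half-life of release.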

[2] = Water solubility of prodrug was determined; conditions: buffer
Method in brief: (§1)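 Prodrug solution was passed through a membrane filter, and the dissolved prodrug concentration was then quantified by HPLC. Solubility was set against that of the parent drug measured the same way.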

[3] = Water solubility of prodrug was determined relative to KNI-727; conditions: buffer; method in brief: as §1

| T1/2 [1] [h] | Solubility [2] [mg/mL] | Relative solubility [3] | Solubility [3] [mg/mL] | SMILES |
| --- | --- | --- | --- | --- |
| 16.8 | – | – | – | Cc1cccc(C)c1OCC(=O)N[C@@H](Cc1ccccc1)[C@H](OC(=O)CCC(=O)NCCC(=O)O)C(=O)N1CSC(C)(C)[C@H]1C(=O)NC(C)(C)C |
| 18.7 | 0.0735 (≈ 103 µM) | 6.6 | – | Cc1cccc(C)c1OCC(=O)N[C@@H](Cc1ccccc1)[C@H](OC(=O)CCC(=O)NCC(=O)O)C(=O)N1CSC(C)(C)[C@H]1C(=O)NC(C)(C)C |
| 0.333 | 0.21 (≈ 295 µM) | 18.9 | – | Cc1cccc(C)c1OCC(=O)N[C@@H](Cc1ccccc1)[C@H](OC(=O)CCC(=O)NCC(N)=O)C(=O)N1CSC(C)(C)[C@H]1C(=O)NC(C)(C)C |
| 16 | 0.0895 (≈ 137 µM) | 8.1 | – | Cc1cccc(C)c1OCC(=O)N[C@@H](Cc1ccccc1)[C@H](OC(=O)CCC(N)=O)C(=O)N1CSC(C)(C)[C@H]1C(=O)NC(C)(C)C |
| 28 | 56.9 | – | 5130 | Cc1cccc(C)c1OCC(=O)N[C@@H](Cc1ccccc1)[C@H](OC(=O)CCCC(=O)NCCN)C(=O)N1CSC(C)(C)[C@H]1C(=O)NC(C)(C)C.Cl |
| 0.35 | 115.4 | – | 10400 | Cc1cccc(C)c1OCC(=O)N[C@@H](Cc1ccccc1)[C@H](OC(=O)CCC(=O)NCCN)C(=O)N1CSC(C)(C)[C@H]1C(=O)NC(C)(C)C.Cl |
| < 0.017 | 136.7 | – | 12300 | Cc1cccc(C)c1OCC(=O)N[C@@H](Cc1ccccc1)[C@H](OC(=O)CC(C)(C)C(=O)NCCN)C(=O)N1CSC(C)(C)[C@H]1C(=O)NC(C)(C)C.Cl |
| 8.8 | < 0.0111 | – | – | Cc1cccc(C)c1OCC(=O)N[C@@H](Cc1ccccc1)[C@H](OC(=O)CCC(=O)NCc1ccccc1)C(=O)N1CSC(C)(C)[C@H]1C(=O)NC(C)(C)C.Cl |
| 0.183 | 171.5 | – | – | Cc1cccc(C)c1OCC(=O)N[C@@H](Cc1ccccc1)[C@H](OC(=O)CCC(=O)NCCN(C)C)C(=O)N1CSC(C)(C)[C@H]1C(=O)NC(C)(C)C.Cl |
